Data reported in publication PMC8662605 (Molecular Biology and Evolution, 2021).

Experiments:
[1] = system: 172K mutant of the white-faced saki Tas2R16; assay: functional heterologous cell expression assay, calcium mobilization, mutagenesis; type: cell-based, white-faced saki (Pithecia pithecia); conditions: for EC50: 172K mutant of white-faced saki Tas2R16
Procedure, shortened: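 Saki Tas2R16 (wild-type, or the reverse 172K mutant made by site-directed mutagenesis) was expressed from HSV-tagged pcDNA5/FRT vectors, transiently transfected into HEK293 cells stably expressing chimeric Gα16-gust44. Calcium mobilisation on bitter stimulation was recorded on a fluorescence plate reader. EC50 came from nonlinear sigmoidal dose–response fits with variable slope. Cell-surface receptor expression was measured by imaging cytometry.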

[2] = system: white-faced saki Tas2R16 (wild-type, 172N); type: cell-based, white-faced saki (Pithecia pithecia)
[3] = molecular target: T1, human Tas2R16 (Homo sapiens, UniProt Q9NYV7); type: cell-based
T1 sequence (Q9NYV7 1-291): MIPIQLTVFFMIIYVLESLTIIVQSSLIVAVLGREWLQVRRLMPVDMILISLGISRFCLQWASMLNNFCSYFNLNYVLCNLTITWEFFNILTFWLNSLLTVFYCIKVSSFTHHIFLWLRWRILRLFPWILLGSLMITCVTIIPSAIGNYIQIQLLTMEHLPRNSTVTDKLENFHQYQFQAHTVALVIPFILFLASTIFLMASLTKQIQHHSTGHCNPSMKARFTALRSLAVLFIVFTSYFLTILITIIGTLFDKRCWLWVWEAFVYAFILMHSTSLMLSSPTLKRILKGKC

[4] = 172K saki mutant versus wild-type (172N)

Row | Compound | EC50 [1] [µM] | fold increased EC50 value compared with the wild-type [1, 4] [fold] | sensitivity compared with the wild-type [1, 4] | EC50 [2] [µM] | EC50 [3] [µM]
1 | O=Cc1ccccc1O[C@@H]1O[C@H](CO)[C@@H](O)[C@H](O)[C@H]1O [helicin] | 890 ± 110 | ~2 | about 50% | 500 ± 40 | –
2 | OCc1ccccc1O[C@@H]1O[C@H](CO)[C@@H](O)[C@H](O)[C@H]1O [salicin] | 1120 ± 190 | – | about 50% | 510 ± 30 | 490 ± 80
